According to ChEMBL document CHEMBL1140927, “Discovery of N-(3-fluorophenyl)-1-[(4-([(3S)-3-methyl-1-piperazinyl]methyl)phenyl)acetyl]-4-piperidinamine (GSK962040), the first small molecule motilin receptor agonist clinical candidate” (J Med Chem, 2009):

How the values were obtained:
Motilin receptor [1] = molecular target: T1, Motilin receptor (Homo sapiens, UniProt O43193); assay: Intrinsic activity at human recombinant motilin receptor expressed in CHO cells relative to motilin; assay type: cell-based
Summary of the method: (§1)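 CHO-K1 cells stably transfected with human motilin receptor, grown in DMEM/HamF-12 with 10% FBS, 2 mM GlutaMAX, 1 mg/mL Geneticin; seeded 10 000 cells/well, 24 h. Loaded with Fluo 4 (2.5 µM) in Tyrodes with probenecid, 1 h at 37.5 °C. Compound top final 12 µM, 1-in-4 dilutions; fluorescence read over 1 min; max change over baseline, four-parameter logistic fit; intrinsic activity = curve maximum relative to motilin maximum.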

Cytochrome P450 3A4 [2] = molecular target: T2, Cytochrome P450 3A4 (Homo sapiens, UniProt P08684); assay: Inhibition of human CYP3A4 expressed in Escherichia coli using diethoxyfluorescein substrate by time dependent inhibition assay; assay type: ADME
Cytochrome P450 3A4 [3] = molecular target: T2, Cytochrome P450 3A4; assay: Inhibition of human CYP3A4 expressed in Escherichia coli using 7BQ substrate by time dependent inhibition assay; assay type: ADME
Cytochrome P450 3A4 [4] = molecular target: T2, Cytochrome P450 3A4; assay: Inhibition of human CYP3A4 expressed in Escherichia coli using diethoxyfluorescein substrate assessed as decrease in enzyme activity by time dependent inhibition assay; assay type: ADME; parameters: unit not given here
Motilin receptor [5] = molecular target: T1, Motilin receptor; assay: Agonist activity at human recombinant motilin receptor expressed in CHO cells assessed as increase in intracellular calcium by FLIPR assay; assay type: functional, cell-based; summary of the method: as §1
Stomach [6] = assay: Potentiation of electric field stimulated-rabbit gastric antrum contraction at 1 uM; assay type: functional, Oryctolagus cuniculus
Summary of the method: (§2)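 Isolated native rabbit gastric antrum tissue. Cholinergic contractions are evoked by electrical field stimulation (EFS), and compound is added at the stated concentration. The read-out is % potentiation of EFS-evoked contractions, n = 4-8.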

Stomach [7] = assay: Potentiation of electric field stimulated-rabbit gastric antrum contraction at 0.3 uM; assay type: functional, Oryctolagus cuniculus; summary of the method: as §2
Stomach [8] = assay: Potentiation of electric field stimulated-rabbit gastric antrum contraction at 0.1 uM; assay type: functional, Oryctolagus cuniculus; summary of the method: as §2
[9] = Cmax in Sprague-Dawley rat at 5 mg/kg, po; assay type: ADME, organism-based; parameters: dose 5 mg/kg, route oral; conditions: in vivo
Summary of the method: (§3)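 Male Sprague-Dawley rats (n = 3), HCl salt suspended in 1% w/v methylcellulose at 1 mg free base/mL, oral gavage 5 mL/kg for 5 mg free base/kg; serial blood up to 12 h (8 h in a second study); diluted blood analysed by LC/MS/MS, LLQ 5 ng/mL.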

[10] = Tmax in Sprague-Dawley rat at 5 mg/kg, po; assay type: ADME, organism-based; parameters: dose 5 mg/kg, route oral; conditions: in vivo; summary of the method: as §3
Rattus norvegicus = assay: AUC (0 to t) in Sprague-Dawley rat at 5 mg/kg, po; assay type: ADME, organism-based, Plasma; parameters: dose 5 mg/kg, route oral; conditions: in vivo; summary of the method: as §3
Stomach [11] = assay: Potentiation of electric field stimulated-rabbit gastric antrum contraction at 3 uM; assay type: functional, Oryctolagus cuniculus
Summary of the method: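 Isolated rabbit gastric antrum; cholinergic contractions evoked by electrical field stimulation, compound response expressed as % potentiation of EFS-evoked contraction, n = 4-8.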

Cytochrome P450 3A4 [12] = molecular target: T2, Cytochrome P450 3A4; assay: Inhibition of human CYP3A4 expressed in Escherichia coli using diethoxyfluorescein substrate measured in 0 to 5 mins by time dependent inhibition assay; assay type: ADME
Cytochrome P450 3A4 [13] = molecular target: T2, Cytochrome P450 3A4; assay: Inhibition of human CYP3A4 expressed in Escherichia coli using diethoxyfluorescein substrate measured in 25 to 30 mins by time dependent inhibition assay; assay type: ADME
Cytochrome P450 1A2 = molecular target: T3, Cytochrome P450 1A2 (Homo sapiens, UniProt P05177); assay: Inhibition of human CYP1A2; assay type: ADME
T3 sequence (P05177 whole entry): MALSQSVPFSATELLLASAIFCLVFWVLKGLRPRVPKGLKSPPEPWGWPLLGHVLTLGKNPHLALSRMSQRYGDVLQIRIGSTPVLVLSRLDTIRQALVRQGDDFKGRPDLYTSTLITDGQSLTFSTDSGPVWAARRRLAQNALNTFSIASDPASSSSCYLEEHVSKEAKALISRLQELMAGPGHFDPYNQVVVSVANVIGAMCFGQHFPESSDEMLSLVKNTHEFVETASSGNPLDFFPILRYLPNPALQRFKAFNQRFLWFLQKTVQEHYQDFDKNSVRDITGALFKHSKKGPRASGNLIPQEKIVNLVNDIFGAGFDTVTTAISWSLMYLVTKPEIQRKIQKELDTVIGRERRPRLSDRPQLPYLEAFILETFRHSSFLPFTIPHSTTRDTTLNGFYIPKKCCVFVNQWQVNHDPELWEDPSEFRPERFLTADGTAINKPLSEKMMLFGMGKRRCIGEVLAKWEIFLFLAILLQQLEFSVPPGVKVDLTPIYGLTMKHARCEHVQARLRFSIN

Cytochrome P450 2C9 = Cytochrome P450 2C9 (Homo sapiens, UniProt P11712); assay: Inhibition of human CYP2C9; assay type: ADME
Cytochrome P450 2C19 = Cytochrome P450 2C19 (Homo sapiens, UniProt P33261); assay: Inhibition of human CYP2C19; assay type: ADME
Cytochrome P450 2D6 = Cytochrome P450 2D6 (Homo sapiens, UniProt P10635); assay: Inhibition of human CYP2D6; assay type: ADME
[14] = molecular target: Voltage-gated inwardly rectifying potassium channel KCNH2 (Homo sapiens, UniProt Q12809); assay: Binding affinity to human ERG
[15] = Half life in rabbit gastric antrum native tissue at 3 uM; assay type: ADME, tissue-based, Oryctolagus cuniculus, Stomach

T2 sequence (P08684 whole entry): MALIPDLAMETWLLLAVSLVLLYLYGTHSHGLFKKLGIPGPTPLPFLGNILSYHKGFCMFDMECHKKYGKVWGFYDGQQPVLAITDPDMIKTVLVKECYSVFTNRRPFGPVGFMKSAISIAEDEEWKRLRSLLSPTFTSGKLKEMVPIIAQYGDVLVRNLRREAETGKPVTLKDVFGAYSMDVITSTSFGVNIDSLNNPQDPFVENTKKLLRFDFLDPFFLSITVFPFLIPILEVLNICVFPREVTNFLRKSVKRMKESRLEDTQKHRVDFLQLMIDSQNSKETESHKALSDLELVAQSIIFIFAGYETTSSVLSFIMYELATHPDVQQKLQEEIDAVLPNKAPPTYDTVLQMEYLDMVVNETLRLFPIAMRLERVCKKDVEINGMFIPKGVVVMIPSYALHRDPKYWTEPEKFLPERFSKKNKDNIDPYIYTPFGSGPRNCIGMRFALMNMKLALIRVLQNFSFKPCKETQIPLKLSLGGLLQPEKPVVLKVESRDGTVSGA
T1 sequence (O43193 whole entry): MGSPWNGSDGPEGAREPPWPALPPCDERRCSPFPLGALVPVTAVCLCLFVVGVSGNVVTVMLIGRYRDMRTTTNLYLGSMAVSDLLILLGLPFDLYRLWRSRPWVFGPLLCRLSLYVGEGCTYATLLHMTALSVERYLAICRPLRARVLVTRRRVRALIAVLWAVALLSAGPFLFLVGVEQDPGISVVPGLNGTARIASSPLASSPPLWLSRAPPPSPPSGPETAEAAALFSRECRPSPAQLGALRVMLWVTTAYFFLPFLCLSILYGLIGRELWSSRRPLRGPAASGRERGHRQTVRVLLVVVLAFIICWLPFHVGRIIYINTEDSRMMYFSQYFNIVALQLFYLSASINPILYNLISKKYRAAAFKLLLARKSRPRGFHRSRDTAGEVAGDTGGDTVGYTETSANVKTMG
Chain of Voltage-gated inwardly rectifying potassium channel KCNH2 (Q12809 whole entry): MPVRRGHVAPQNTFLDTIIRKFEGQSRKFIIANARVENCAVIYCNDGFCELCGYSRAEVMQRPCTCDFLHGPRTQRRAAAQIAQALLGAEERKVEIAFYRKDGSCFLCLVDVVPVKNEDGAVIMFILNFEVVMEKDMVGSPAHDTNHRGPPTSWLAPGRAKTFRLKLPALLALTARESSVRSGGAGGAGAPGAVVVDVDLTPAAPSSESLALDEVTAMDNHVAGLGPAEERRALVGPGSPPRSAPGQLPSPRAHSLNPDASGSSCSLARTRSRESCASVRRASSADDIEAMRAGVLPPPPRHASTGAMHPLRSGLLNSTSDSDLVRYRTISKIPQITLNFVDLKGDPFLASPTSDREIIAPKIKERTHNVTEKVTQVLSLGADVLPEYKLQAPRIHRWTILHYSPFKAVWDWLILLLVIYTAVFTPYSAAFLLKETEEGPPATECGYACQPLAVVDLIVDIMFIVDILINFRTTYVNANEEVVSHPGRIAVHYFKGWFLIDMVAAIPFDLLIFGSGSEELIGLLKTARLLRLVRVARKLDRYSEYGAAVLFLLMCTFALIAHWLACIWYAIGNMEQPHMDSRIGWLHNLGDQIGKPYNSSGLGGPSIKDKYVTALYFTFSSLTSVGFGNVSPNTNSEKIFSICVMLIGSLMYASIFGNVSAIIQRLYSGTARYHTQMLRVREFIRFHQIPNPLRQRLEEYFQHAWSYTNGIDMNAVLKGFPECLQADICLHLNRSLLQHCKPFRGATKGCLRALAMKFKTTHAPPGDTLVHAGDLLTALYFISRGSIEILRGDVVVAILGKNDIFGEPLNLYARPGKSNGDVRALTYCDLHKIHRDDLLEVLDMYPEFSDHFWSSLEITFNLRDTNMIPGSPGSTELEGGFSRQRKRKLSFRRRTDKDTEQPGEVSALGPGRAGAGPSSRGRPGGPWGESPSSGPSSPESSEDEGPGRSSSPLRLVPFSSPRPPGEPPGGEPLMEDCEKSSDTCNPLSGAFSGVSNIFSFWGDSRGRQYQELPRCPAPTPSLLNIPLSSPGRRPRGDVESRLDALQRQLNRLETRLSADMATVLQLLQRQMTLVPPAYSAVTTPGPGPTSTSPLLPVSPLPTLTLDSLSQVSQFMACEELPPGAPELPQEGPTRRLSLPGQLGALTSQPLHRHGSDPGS
Chain of Cytochrome P450 2C19 (P33261 whole entry): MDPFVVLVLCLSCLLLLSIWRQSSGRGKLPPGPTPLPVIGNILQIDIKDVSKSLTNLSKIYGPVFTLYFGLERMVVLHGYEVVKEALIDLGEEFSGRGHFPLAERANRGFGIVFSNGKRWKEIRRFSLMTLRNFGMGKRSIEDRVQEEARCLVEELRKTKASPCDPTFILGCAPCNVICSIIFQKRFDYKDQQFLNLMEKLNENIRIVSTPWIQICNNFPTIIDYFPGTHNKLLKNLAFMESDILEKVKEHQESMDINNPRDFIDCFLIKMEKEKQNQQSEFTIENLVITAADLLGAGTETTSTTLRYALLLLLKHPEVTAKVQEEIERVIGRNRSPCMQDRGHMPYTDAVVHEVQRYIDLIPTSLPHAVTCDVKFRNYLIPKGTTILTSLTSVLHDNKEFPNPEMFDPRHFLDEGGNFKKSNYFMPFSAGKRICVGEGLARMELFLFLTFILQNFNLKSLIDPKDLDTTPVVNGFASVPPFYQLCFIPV
Chain of Cytochrome P450 2D6 (P10635 whole entry): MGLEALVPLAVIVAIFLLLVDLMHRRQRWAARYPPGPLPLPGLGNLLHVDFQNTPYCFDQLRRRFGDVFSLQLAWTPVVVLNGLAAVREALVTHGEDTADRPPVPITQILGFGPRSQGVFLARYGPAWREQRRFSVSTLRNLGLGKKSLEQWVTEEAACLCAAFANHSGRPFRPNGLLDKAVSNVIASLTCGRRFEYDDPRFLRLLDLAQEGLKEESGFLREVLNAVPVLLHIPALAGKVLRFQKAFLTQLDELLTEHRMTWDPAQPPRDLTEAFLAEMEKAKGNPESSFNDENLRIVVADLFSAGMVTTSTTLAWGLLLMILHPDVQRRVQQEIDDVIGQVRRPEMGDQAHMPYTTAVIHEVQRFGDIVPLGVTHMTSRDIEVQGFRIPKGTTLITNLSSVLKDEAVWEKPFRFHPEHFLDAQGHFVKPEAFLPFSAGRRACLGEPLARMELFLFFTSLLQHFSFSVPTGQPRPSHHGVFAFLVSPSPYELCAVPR
Chain of Cytochrome P450 2C9 (P11712 whole entry): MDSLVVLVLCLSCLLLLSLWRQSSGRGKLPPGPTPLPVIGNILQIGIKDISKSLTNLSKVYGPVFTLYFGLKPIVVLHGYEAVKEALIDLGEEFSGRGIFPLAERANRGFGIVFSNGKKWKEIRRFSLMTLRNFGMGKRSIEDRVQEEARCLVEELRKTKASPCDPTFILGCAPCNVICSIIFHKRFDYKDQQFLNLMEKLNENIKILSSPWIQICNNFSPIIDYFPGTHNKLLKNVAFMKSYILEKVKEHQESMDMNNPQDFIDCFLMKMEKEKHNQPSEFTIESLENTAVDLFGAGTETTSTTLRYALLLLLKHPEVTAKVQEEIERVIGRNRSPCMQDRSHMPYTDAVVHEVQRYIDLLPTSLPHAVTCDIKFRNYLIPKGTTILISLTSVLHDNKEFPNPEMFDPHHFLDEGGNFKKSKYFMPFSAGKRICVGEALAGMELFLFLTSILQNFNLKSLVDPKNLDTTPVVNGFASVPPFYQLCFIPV

With C[C@H]1CN(Cc2ccc(CCC(=O)N3CCC(Nc4cccc(F)c4)CC3)cc2)CCN1 the Intrinsic activity (Motilin receptor [1]) was 1, the IC50 (Cytochrome P450 3A4 [2]) was 10 µM and the IC50 (Cytochrome P450 3A4 [3]) was 18 µM. It also gave an Activity (Cytochrome P450 3A4 [4]) of 3.2 and an EC50 (Motilin receptor [5]) of 25.1 nM.
CC(C(=O)N1CCC(Nc2ccc(F)cc2)CC1)c1ccc(CN2C[C@@H](C)N[C@@H](C)C2)cc1 (some centres not stated) showed an Intrinsic activity (Motilin receptor [1]) of 1.1, an IC50 (Cytochrome P450 3A4 [2]) of 8.7 µM and an Activity (Cytochrome P450 3A4 [4]) of 7.6. The EC50 (Motilin receptor [5]) was 31.6 nM.
In the case of C[C@H]1CN(Cc2ccc(CC(=O)N3CCC(Nc4cccc(C#N)c4)CC3)cc2)CCN1, the Intrinsic activity (Motilin receptor [1]) is reported as 1.1, the IC50 (Cytochrome P450 3A4 [2]) is reported as 36 µM and the IC50 (Cytochrome P450 3A4 [3]) is reported as 58 µM. The Activity (Cytochrome P450 3A4 [4]) was 2, the Activity (Stomach [6]) was 462% and the Activity (Stomach [7]) was 218%. The Activity (Stomach [8]) was 98%, the Cmax [9] was 200 nM and the Tmax [10] was 4 h. For the same compound, the AUC (Rattus norvegicus) was 2.8 kg·min/L and the EC50 (Motilin receptor [5]) was 3.98 nM.
With C[C@@H]1CN(Cc2ccc(CC(=O)N3CCC(Nc4cccc(F)c4)CC3)cc2)CCN1 the Intrinsic activity (Motilin receptor [1]) was 0.7 and the EC50 (Motilin receptor [5]) was 20 nM.
With C[C@@H]1CN(Cc2ccc(C(C)(C)C(=O)N3CCC(Nc4ccc(F)cc4)CC3)cc2)C[C@H](C)N1 the Intrinsic activity (Motilin receptor [1]) was 0.7, the IC50 (Cytochrome P450 3A4 [2]) was 4.7 µM and the Activity (Cytochrome P450 3A4 [4]) was 6.1. The EC50 (Motilin receptor [5]) was 31.6 nM.
For C[C@@H]1CN(Cc2ccc(-c3cccnc3C(=O)N3CCC(Nc4ccc(F)cc4)CC3)cc2)C[C@H](C)N1, the Activity (Stomach [11]) was 343%, the EC50 (Motilin receptor [5]) was 3.98 nM and the IC50 (Cytochrome P450 3A4 [12]) was 20 µM. For the same compound, the IC50 (Cytochrome P450 3A4 [13]) was 1400 nM, the IC50 (Cytochrome P450 1A2) was over 23 µM and the IC50 (Cytochrome P450 2C9) was over 23 µM. For the same compound, the IC50 (Cytochrome P450 2C19) was over 23 µM, the IC50 (Cytochrome P450 2D6) was over 23 µM and the IC50 [14] was over 31.6 µM.
In the case of C[C@H]1CN(Cc2ccc(CC(=O)N3CCC(Nc4ccc(F)cc4)CC3)cc2)CCN1, the Intrinsic activity (Motilin receptor [1]) is reported as 0.8 and the EC50 (Motilin receptor [5]) is reported as 10 nM.
CC[C@H]1OC(=O)[C@H](C)[C@@H](O[C@H]2C[C@@](C)(OC)[C@@H](O)[C@H](C)O2)[C@H](C)[C@@H](O[C@@H]2O[C@H](C)C[C@H](N(C)C)[C@H]2O)[C@](C)(O)C[C@@H](C)C(=O)[C@H](C)[C@@H](O)[C@]1(C)O [ERYTHROMYCIN] showed an Intrinsic activity (Motilin receptor [1]) of 1.3, an Activity (Stomach [11]) of 490% and an Activity (Stomach [6]) of 189%. The Activity (Stomach [7]) was 69%, the Activity (Stomach [8]) was 14% and the half-life at 3 µM [15] was 24 min. It also gave an IC50 (Cytochrome P450 3A4 [12]) of 1.9 µM and an IC50 (Cytochrome P450 3A4 [13]) of 190 nM.
In the case of C[C@@H]1CN(Cc2ccc(CCC(=O)N3CCC(Nc4ccc(F)cc4)CC3)cc2)C[C@H](C)N1, the Intrinsic activity (Motilin receptor [1]) is reported as 0.9 and the EC50 (Motilin receptor [5]) is reported as 50.1 nM.
